# This is a sample that favours compounds with a hit; in the whole collection about 1.3% have one here.
# INS-1E GSIS act – GLuc luminescence reporter in INS-1E cells, primary screen for activators of glucose-dependent secretion of insulin. 0.61% of 370,000 active. activation, % at 16.6 µM. INS-1E GLuc reporter insulin secretion, 2-3 h. AID 743287;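 active means lowest replicate activation of at least 40%, so every replicate reaches that level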;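 further: 0% = median of neutral control wells and 100% = median of IBMX positive control wells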
# RAD54 inh – inhibitors of human RAD54 branch migration; Q92698; RAD54 Holliday junction branch migration, FAM/BHQ fluorescence; inhibition, % at 10.4 µM; 0.14% of 360,000 active; AID 602329;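 active means mean normalized replicate activity at least 40 and at least half of replicates scoring 40 or more; inconclusive means only one of the two criteria met; inactive means mean below 40 and under half of replicates reaching 40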;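 further: 0% = median of neutral control wells and 100% = median of positive control wells; inhibitors cause a drop in the FAM fluorescence signal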
# RAD52 anneal inh – RAD52 (human) annealing inhibition; P43351; recombinant RAD52 DNA annealing, FRET fluorescence; inhibition, % at 18.7 µM; 0.46% of 360,000 active; AID 651710;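 active means every replicate showing at least 50% inhibition; inconclusive means mean inhibition at least 50% but not in every replicate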
# AF4-AF9 inh – inhibitors of human MLL-AF4/AF9 interaction; inhibition, % at 10 µM; 0.47% of 350,000 active; AlphaScreen, biotin-AF4 peptide binding to FLAG-AF9; AID 651704; P42568;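 active means every replicate reaching a set inhibition limit, whatever the replicate mean, cut at about 25% in these data; inconclusive means mean inhibition reaches that limit but some replicates miss it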;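 further: 0% = plate neutral control median and 100% = total signal loss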
# Target sequence (P42568 whole entry, looked up): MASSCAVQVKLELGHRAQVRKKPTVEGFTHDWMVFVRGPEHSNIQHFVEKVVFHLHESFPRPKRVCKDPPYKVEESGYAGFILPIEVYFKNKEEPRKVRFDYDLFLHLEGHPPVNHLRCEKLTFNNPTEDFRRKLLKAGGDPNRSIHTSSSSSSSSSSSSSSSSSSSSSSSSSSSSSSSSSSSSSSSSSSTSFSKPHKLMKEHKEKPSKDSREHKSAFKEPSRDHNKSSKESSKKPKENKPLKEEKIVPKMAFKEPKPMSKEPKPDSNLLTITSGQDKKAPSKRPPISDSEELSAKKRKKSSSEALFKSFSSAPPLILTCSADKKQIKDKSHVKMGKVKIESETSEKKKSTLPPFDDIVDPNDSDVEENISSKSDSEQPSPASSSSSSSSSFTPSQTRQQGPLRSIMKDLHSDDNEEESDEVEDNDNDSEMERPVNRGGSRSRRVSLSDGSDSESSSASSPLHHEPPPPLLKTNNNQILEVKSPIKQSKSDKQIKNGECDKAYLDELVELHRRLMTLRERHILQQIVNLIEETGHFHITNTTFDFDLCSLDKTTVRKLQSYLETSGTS
# S100A4 MyoIIA – blocks human S100A4 binding to myosin IIA peptide | P26447 | S100A4/TAMRA-MyoIIA peptide fluorescence polarization | inhibition, % at 10.7 µM | 0.14% of 360,000 active;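 active means mean inhibition of at least 70% across replicates, with every replicate also reaching that level; inconclusive means mean inhibition reaches 70% but some replicates fall short; inactive means mean inhibition below 70%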
# Target sequence (P26447 whole entry, looked up): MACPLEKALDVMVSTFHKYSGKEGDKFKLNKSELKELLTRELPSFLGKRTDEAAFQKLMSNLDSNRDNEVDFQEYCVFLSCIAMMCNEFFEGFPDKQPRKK
#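 Material: human S100A4 monomer with TAMRA-labelled myosin IIA peptide; buffer or medium: HEPES pH 7.2 with CaCl2, KCl, NaCl, DTT, Triton; compound dosing: one concentration per compound; schedule: 5 min incubation before reading; benchmarks: neutral control DMSO, positive control TFP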
# Alpha interfer – counter-screen: AlphaScreen signal interference; signal luminescence; AC50, µM (top dose mostly 12 µM), for the others: top-dose activity change, negative = inhibition; shares compounds with AF4-AF9 inh; 45% of 530 active; cut-off not given, nearly all actives have AC50 up to about 14 µM
# * = called active by the depositor; i = inactive; ? = inconclusive; nt = not tested or not shown; ! = a repeat was not active.
SMILES,INS-1E GSIS act,RAD54 inh,RAD52 anneal inh,AF4-AF9 inh,S100A4 MyoIIA,Alpha interfer
Cc1c(N=C2C=CC(=O)c3ccccc32)c(=O)n(-c2ccccc2)n1C,-19.0,nt,11.7,34.7*,0.5,-43.7%
CCC/C(=C1/c2ccccc2C(=O)N1c1ccccc1)c1c(C)noc1C,14.9,nt,-10.7,4.1,-2.3,nt
Cc1ccc(NC(=O)CSc2nc(=O)n(CCCN(C)C)c3c2CCC3)c(C)c1,0.5,1.7,-5.1,0.9,-2.6,nt
COc1cccc(CNc2ccc3[nH]c(=O)[nH]c3c2)c1OCc1ccccc1F,10.8,9.0,-10.6,40.8*,-1.9,-20.1%
COc1ccc(/C=N/N2CCN(c3ccccc3OC)CC2)cc1Br,1.3,-1.0,-2.2,27.1*,-1.4,-20.1%
Cc1ccc(S(=O)(=O)N[C@H]2CC[C@@H](CC(=O)NCCc3ccncc3)O[C@@H]2CO)cc1,15.9,6.7,17.3,-1.0,4.7,nt
NC(N)=NN=Cc1ccnc2ccccc12,-3.7,nt,35.0,5.0,1.7,nt
Cn1ccc2c(N3CCCCCC3)cc3c(c21)C1CCC3C1 (centres undefined),-16.6,9.9,19.9,31.2*,-3.4,-37.6%
COc1ccc(/C=C/C(=O)c2cc3c(cc2N)OCO3)cc1,2.7,nt,-12.3,37.9*,-5.1,-29.7%
COc1ccc(NC2CCCN(Cc3cccc4cnccc34)C2)cc1OC (centres undefined),-26.4,2.9,26.4,26.1*,-7.0,-28.1%
CCN(CC)CCSc1nc2ccccc2c(=S)n1-c1ccccc1,-3.4,nt,3.1,34.0*,-0.6,-27.7%
O=C(Nc1nnc(COc2ccc(Br)cc2)s1)c1ccco1,-0.4,-5.5,-11.1,-2.0,1.0,nt
Cc1cccc(S(=O)(=O)N[C@H]2CC[C@H](CCn3cc(-c4ccccn4)nn3)O[C@@H]2CO)c1,-9.4,-2.4,-4.0,-0.2,49.2,nt
COc1ccc(CC(=O)OCC(=O)Nc2ccc3[nH]c(=O)[nH]c3c2)cc1OC,nt,-5.8,-9.5,0.9,-3.6,nt
Cc1cc2c(cc1C)C(=O)CCC2,nt,-4.5,-7.3,-0.5,-2.6,nt
CC1=NN(c2ccccc2)C(=O)/C1=C/C=C/c1ccc(N(C)C)cc1,5.0,nt,2.9,66.6*,5.5,-41.2%
COC(=O)C1=C[C@@H](C(=O)OC)[C@@H]2C3=C(C(=O)C2(C)C)[C@H](c2ccccc2)[C@@H]2C(=O)N(C)C(=O)[C@@H]2[C@@H]3C1,2.3,2.6,-21.4,?,16.0,15.8%
Cc1ccc2c(c1)C1CN(C)CCC1N2Sc1ccccc1[N+](=O)[O-] (centres undefined),-69.6,nt,31.3,35.4*,-2.1,9.3µM*
CC(C)(C)N(Cc1ccccc1)C(=O)c1cccs1,nt,4.2,0.0,-1.4,-0.5,nt
Nc1ccc2[nH]ncc2c1,20.0,20.7,-4.0,44.7*,5.7,-16.5%
COc1cccc(-c2ccc3c(c2)[C@@H]2[C@@H](CCN2C(=O)C2CCC2)[C@H](CO)N3)c1,-4.0,-9.0,nt,nt,nt,nt
CCc1cccc(C)c1NC(=O)CC(C)(C)CC(=O)O,nt,nt,6.5,-1.7,0.9,nt
c1ccc(N=Nc2ccc3cccccc2-3)cc1,3.5,-2.8,-14.7,76.9*,2.0,1.04µM*
CCC(=O)OCCNc1cc(SCCC(=O)OC)c2nonc2c1[N+](=O)[O-],-20.9,nt,nt,nt,nt,nt
COc1cc(OC)c2c(-c3ccccc3)cc(=O)oc2c1C(CCN1CCCC(C)C1)c1ccc(N(C)C)cc1 (centres undefined),nt,17.6,32.3,67.0*,3.4,3µM*
SMILES,INS-1E GSIS act,RAD54 inh,RAD52 anneal inh,AF4-AF9 inh,S100A4 MyoIIA,Alpha interfer
O=C(NN1C(=O)/C(=C/c2ccc(O)c(O)c2)SC1=S)c1ccccc1,-53.8,-18.4,i,?,6.4,-24.2%
COc1cc(C2CC(=O)Oc3c(C(CCN4CCOCC4)c4ccc(N(C)C)cc4)c(OC)cc(OC)c32)cc(OC)c1OC (centres undefined),-16.8,-11.8,-5.3,40.3*,-1.1,10.8µM*
O=C(C1CCCC1)N1CC[C@@H]2[C@H](CO)Nc3ccc(-c4cccc(F)c4)cc3[C@@H]21,-36.7,nt,-127.2,7.6,9.4,nt
COc1ccc(CNc2nc3ccccc3n2CCN2CCCCC2)cc1,2.2,12.8,-19.9,5.1,-9.5,nt
Cc1ccc2c(c1)N(C(C)C(=O)NCc1ccccn1)C(=O)CO2 (centres undefined),31.7,nt,-22.8,-2.8,-4.6,nt
COc1cc(OC)c2c(-c3ccccc3)cc(=O)oc2c1C(CCN1CCCC1)c1ccc2c(c1)OCO2 (centres undefined),-28.9,-8.4,-41.9,29.3*,-1.6,-27.2%
Cc1nnc2n1N=CC=C(C(C)(C)C)S2,nt,-4.6,nt,nt,nt,nt
C#CCOCCOCCOCCNc1nc(N2CCN(C(=O)[C@H](CCCCN)n3cc([C@@H](N)CC(N)=O)nn3)CC2)nc(N2CCN(C(=O)[C@H](CCCCN)n3cc([C@@H](N)CC(N)=O)nn3)CC2)n1,2.9,-21.1,61.3*,36.6*,-4.3,3.3%
COc1ccc(N2CCN(CCCNC(=O)C(=O)c3c(C)n(C)c4ccccc34)CC2)cc1,-1.1,-0.9,-28.7,37.0*,-3.4,-20.0%
O=C(C[C@@H]1CC[C@H]2[C@@H](COC[C@@H](O)CN2S(=O)(=O)c2ccccc2)O1)Nc1ccc(-c2ccccc2)cc1,-13.0,-2.9,0.0,-2.6,2.7,nt
COc1ccccc1NC(=O)N1C[C@H](O)COC[C@@H]2O[C@@H](CC(=O)NCCc3ccncc3)CC[C@H]21,12.6,-8.8,-11.6,-2.4,-2.1,nt
CC(=O)NC[C@@H]1[C@@H](c2ccc(-c3cccnc3)cc2)[C@@H](CO)N1C(=O)C1CC1,6.9,-3.8,-16.7,-0.1,3.5,nt
